Converted amounts (≈) assume the structure as drawn. The source made the active and inactive calls. The rule behind the calls is not given here.
How the values were obtained:
[1] = molecular target: T1, Enoyl-[acyl-carrier-protein] reductase [NADH] (Mycobacterium tuberculosis) (UniProt P9WGR1); assay: Inhibition of Mycobacterium tuberculosis recombinant InhA expressed in Escherichia coli using trans-2-dodecenoyl-coenzyme-A as substrate at 50 uM
T1 sequence (whole entry): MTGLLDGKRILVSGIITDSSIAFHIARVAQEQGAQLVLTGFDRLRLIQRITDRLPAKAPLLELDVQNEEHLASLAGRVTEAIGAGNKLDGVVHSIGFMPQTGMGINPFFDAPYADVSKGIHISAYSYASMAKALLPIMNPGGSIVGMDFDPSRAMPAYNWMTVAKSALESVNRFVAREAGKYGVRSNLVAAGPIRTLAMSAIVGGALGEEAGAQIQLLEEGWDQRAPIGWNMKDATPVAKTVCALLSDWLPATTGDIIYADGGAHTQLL
Summary of the method: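 Recombinant InhA was expressed in E. coli and purified. Reactions with DD-CoA substrate, NADH and inhibitor were run in 30 mM PIPES, 150 mM NaCl, pH 6.8, and started by adding InhA (100 nM final). Percent inhibition was calculated from initial velocity against a no-inhibitor control. Run in triplicate.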

[2] = system: Mycobacterium tuberculosis; assay: Antimycobacterial activity against Mycobacterium tuberculosis H37Rv by two-fold serial dilution method; type: functional
Summary of the method: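 A single colony was grown in complete Middlebrook 7H9 at 37 °C to exponential phase (about 10⁸ CFU/mL, OD600 0.8–1.0). Cultures were diluted to about 10⁷ CFU/mL and streaked onto plates with two-fold dilutions of compound. MIC is the minimal inhibitory concentration.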

SMILES | inhibition [1] | MIC [2]
CCCCCCCCCCCCc1cn(Cc2ccccc2)nn1 | 52% | > 4 µg/mL
CCCCCCc1cn(CCc2ccccc2)nn1 | 10% | 10 µg/mL (≈ 38.9 µM)
CCCCCCCCCCCCc1cn(Cc2cccc(OC)c2)nn1 | 46% | 4 µg/mL (≈ 11.2 µM)
CCCCCCCCCCCCc1cn(CCc2ccccc2OC)nn1 | 61% | 2 µg/mL (≈ 5.38 µM)
CCCCCCCCc1cn(CCc2ccccc2C)nn1 | 37% | 2 µg/mL (≈ 6.68 µM)
CCCCCCCCn1cc(Cc2ccccc2)nn1 | 73% | 25 µg/mL (≈ 92.1 µM)
CCCCCCCCCCc1cn(CCc2ccccc2)nn1 | 43% | 4 µg/mL (≈ 12.8 µM)
CCCCCCCCn1cc(-c2cccc(O)c2)nn1 | inactive | 
CCCCCCCCCCCCn1cc(Cc2ccccc2)nn1 | 58% | 25 µg/mL (≈ 76.3 µM)
CCCCCCc1cn(Cc2cccc(Cl)c2)nn1 | inactive | 4 µg/mL (≈ 14.4 µM)
CCCCCCCCn1cc(-c2cccc(C)c2)nn1 | 33% | > 4 µg/mL
CCCCCCc1cn(Cc2ccccc2)nn1 | 21% | 25 µg/mL (≈ 103 µM)
CCCCCCCCCCCCc1cn(CCc2ccc(OC)c(OC)c2)nn1 | inactive | 0.25 µg/mL (≈ 0.623 µM)
CCCCCCCCCCCCn1cc(CCc2ccccc2)nn1 |  | 0.5 µg/mL (≈ 1.46 µM)
CCCCCCCCCn1cc(Cc2ccccc2)nn1 | 75% | 25 µg/mL (≈ 87.6 µM)
CCCCCCCCCCc1cn(Cc2cccc(OC)c2)nn1 | 20% | > 4 µg/mL

SMILES | inhibition [1] | MIC [2]
CCCCCCCCCCc1cn(Cc2cccc(Cl)c2)nn1 | 42% | 4 µg/mL (≈ 12 µM)
CCCCCCCCCCCCc1cn(CCc2ccccc2)nn1 | 67% | 4 µg/mL (≈ 11.7 µM)
CCCCCCCCCCc1cn(CCc2ccc(OC)c(OC)c2)nn1 | 21% | 2 µg/mL (≈ 5.35 µM)
CCCCCCCCCCCCn1nncc1CCc1ccccc1 | 9% | > 4 µg/mL
CCCCCCCCCCc1cn(CCc2ccccc2C)nn1 | 58% | 2 µg/mL (≈ 6.11 µM)
CCCCCCc1cn(Cc2cc(C)cc(C)c2)nn1 | 19% | 
CCCCCCCCCCCCn1cc(COc2ccc(Cl)cc2Cl)nn1 | < 5% | 4 µg/mL (≈ 9.7 µM)
CCCCCCc1cn(Cc2cccc(OC)c2)nn1 | inactive | > 4 µg/mL
CCCCCCCCCCc1cn(CCc2ccccc2OC)nn1 | 48% | 2 µg/mL (≈ 5.82 µM)
CCCCCCCCCCCCn1cc(COc2ccc(Cl)cc2OC)nn1 | 35% | > 4 µg/mL
CCCCCCCCCCc1cnnn1CCc1ccccc1 | 33% | > 4 µg/mL
CCCCCCCCc1cn(Cc2ccccc2)nn1 | 34% | > 4 µg/mL
CCCCCCCCCCCCn1cc(COc2ccccc2)nn1 | 54% | 2 µg/mL (≈ 5.82 µM)
CCCCCCCCCCc1cn(Cc2ccccc2)nn1 | 44% | > 4 µg/mL
CCCCCCCCCCc1cn(Cc2cc(OC)cc(OC)c2)nn1 | 24% | > 4 µg/mL

Source: ChEMBL document CHEMBL2021808, “Chemical synthesis and biological evaluation of triazole derivatives as inhibitors of InhA and antituberculosis agents” (Eur J Med Chem, 2012)
